Reference: ChEMBL document CHEMBL4145626, “Chemical Constituents of Apios americana Tubers and Their Inhibitory Activities on Nitric Oxide Production in Lipopolysaccharide-Stimulated RAW 264.7 Macrophages” (J Nat Prod, 2018)

Tested on: RAW264.7
Experiment: Inhibition of LPS-induced nitric oxide production in mouse RAW264.7 cells pretreated for 1 hr followed by LPS-stimulation and measured after 24 hrs by Griess assay
Assay type: functional, cell-based
Procedure, shortened: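 RAW 264.7 macrophages seeded at 0.9 × 10^5 cells/mL and grown 24 h; pretreated with compound 1 h, then stimulated with LPS (1 μg/mL) for 24 h. Accumulated nitrite in medium measured with Griess reagent as NO indicator. IC50 = concentration giving 50% decrease in NO production; means of three independent experiments. NIL (10 μM) as positive control; MTT viability assay run in parallel.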

IC50	SMILES
> 1000 nM	O=c1c(-c2ccc(O)cc2O)coc2cc(O[C@@H]3O[C@H](CO)[C@@H](O)[C@H](O)[C@H]3O)cc(O)c12
600 nM	O=c1c(-c2ccc(O)cc2O)coc2cc(O[C@@H]3O[C@H](CO[C@@H]4O[C@H](CO)[C@@H](O)[C@H](O)[C@H]4O)[C@@H](O)[C@H](O)[C@H]3O)cc(O)c12
> 1000 nM	COc1cc(O[C@@H]2O[C@H](CO)[C@@H](O)[C@H](O)[C@H]2O)cc2occ(-c3ccc(O)cc3)c(=O)c12
470 nM	COc1cc(O)cc2occ(-c3ccc(O[C@@H]4O[C@H](CO)[C@@H](O)[C@H](O)[C@H]4O)cc3O)c(=O)c12
> 1000 nM	COc1cc(O[C@@H]2O[C@H](CO)[C@@H](O)[C@H](O)[C@H]2O)cc2occ(-c3ccc(O)cc3O)c(=O)c12
> 1000 nM	O=c1c(-c2ccc(O)cc2)coc2cc(O[C@@H]3O[C@H](CO)[C@@H](O)[C@H](O)[C@H]3O)cc(O)c12 [GENISTIN]
710 nM	O=c1c(-c2ccc(O[C@@H]3O[C@H](CO)[C@@H](O)[C@H](O)[C@H]3O)cc2O)coc2cc(O[C@@H]3O[C@H](CO)[C@@H](O)[C@H](O)[C@H]3O)cc(O)c12
> 1000 nM	O=c1c(-c2ccc(O[C@@H]3O[C@H](CO)[C@@H](O)[C@H](O)[C@H]3O)cc2O)coc2cc(O)cc(O)c12
> 1000 nM	COc1cc(-c2coc3cc(O[C@@H]4O[C@H](CO)[C@@H](O)[C@H](O)[C@H]4O)cc(OC)c3c2=O)ccc1O

Continued, compound first:

SMILES	IC50
O=c1c(-c2ccc(O)cc2)coc2cc(O[C@@H]3O[C@H](CO[C@@H]4O[C@H](CO)[C@@H](O)[C@H](O)[C@H]4O)[C@@H](O)[C@H](O)[C@H]3O)cc(O)c12	> 1000 nM
CC(=N)NCCCC[C@H](N)C(=O)O [L-NIL]	1550 nM
O=c1c(-c2ccc(O)cc2O)coc2cc(O)cc(O)c12	> 1000 nM
O=c1c(-c2ccc(O)cc2)coc2cc(O[C@@H]3O[C@H](CO[C@@H]4O[C@H](CO[C@@H]5O[C@H](CO)[C@@H](O)[C@H](O)[C@H]5O)[C@@H](O)[C@H](O)[C@H]4O)[C@@H](O)[C@H](O)[C@H]3O)cc(O)c12	> 1000 nM
COc1cc(-c2coc3cc(O)cc(OC)c3c2=O)ccc1O	> 1000 nM
O=c1c(-c2ccc(O)cc2)coc2cc(O)cc(O)c12 [GENISTEIN]	> 1000 nM
NC(=O)NC1NC(=O)NC1=O (stereo unspecified) [ALLANTOIN]	500 nM
COc1cc(O)cc2occ(-c3ccc(O)cc3O)c(=O)c12	600 nM
COc1cc(O)cc2c1C(=O)[C@]1(O)c3ccc(O)cc3O[C@@H]1O2	380 nM
O=c1c2c(O)cc(O)cc2oc2oc3cc(O)ccc3c12	> 1000 nM
COc1cc(O[C@@H]2O[C@H](CO)[C@@H](O)[C@H](O)[C@H]2O)cc2occ(-c3ccc(O[C@@H]4O[C@H](CO)[C@@H](O)[C@H](O)[C@H]4O)cc3O)c(=O)c12	420 nM
COc1cc(O)cc2occ(-c3ccc(O)cc3)c(=O)c12	> 1000 nM
